Screens deposited in PubChem BioAssay by several laboratories.
Runt-CBFb FRET: inhibitors of human RUNX1 Runt domain binding to CBFb; inhibition, % at 20 µM; AID 1496; actives 0.46% (n = 220,000); Q01196+Q13951; Cerulean-Runt/Venus-CBFb FRET ratio 530/480, 1 h;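 active means inhibition over about 50% at 20 µM in the single-dose screen, limit read from the data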;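 further: 0% = DMSO wells and 100% = excess unlabeled CBFb competitor control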
Target sequence (Q01196 whole entry, looked up, the tested form may be a part): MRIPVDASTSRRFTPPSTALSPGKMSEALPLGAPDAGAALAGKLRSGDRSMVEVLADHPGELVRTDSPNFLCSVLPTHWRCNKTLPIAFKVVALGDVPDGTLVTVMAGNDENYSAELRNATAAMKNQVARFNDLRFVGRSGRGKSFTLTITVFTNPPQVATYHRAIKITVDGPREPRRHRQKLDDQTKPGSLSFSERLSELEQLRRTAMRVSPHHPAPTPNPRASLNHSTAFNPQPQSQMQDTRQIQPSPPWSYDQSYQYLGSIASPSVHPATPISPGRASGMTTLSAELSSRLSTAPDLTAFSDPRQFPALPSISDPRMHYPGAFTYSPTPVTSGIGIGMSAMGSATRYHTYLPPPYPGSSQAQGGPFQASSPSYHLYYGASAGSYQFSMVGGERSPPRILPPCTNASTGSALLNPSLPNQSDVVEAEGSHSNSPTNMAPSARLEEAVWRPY
Target sequence (Q13951 whole entry, looked up, the tested form may be a part): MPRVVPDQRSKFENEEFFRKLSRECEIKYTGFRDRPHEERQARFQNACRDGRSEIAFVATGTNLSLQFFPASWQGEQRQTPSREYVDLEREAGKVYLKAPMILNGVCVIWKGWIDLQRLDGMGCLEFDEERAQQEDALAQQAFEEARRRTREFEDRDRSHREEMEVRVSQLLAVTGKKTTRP
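Assay system: Cerulean-Runt domain / Medium: Tris 50 mM pH 7.5, KCl, K2SO4, 0.01% BSA / Timing: protein complex preformed 1 h, compound exposure 1 h, room temperature, dark / Measured by: FRET, excitation 422 nm, emission at 530 and 480 nm / Evaluation: loss of energy transfer signal / Control set: 5 µM unlabeled CBFb as full-inhibition high control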
Calpain2 inh: calpain II (pig) inhibition; purified calpain II, fluorogenic peptide substrate, 30 min; inhibition, % at 16 µM; actives 0.37% (n = 220,000); AID 1236;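 active means inhibition above about 50%, limit read from the data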
FAS TE block: FAS thioesterase (human) inhibition | P49327 | actives 0.67% (n = 360,000) | inhibition, % at 15 µM | recombinant FAS-TE, OMFH fluorogenic substrate, fluorescence endpoint;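 active means compounds whose normalised, plate-corrected inhibition of enzyme fluorescence in the single-dose primary screen is 50% or more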;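 further: 0% = DMSO with enzyme and 100% = substrate without enzyme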
RanGTP-Imp inh: inhibitors of RanGTP-importin-beta interaction, primary screen, biochemical, FRET, CFP-Ran, YFP-importin-beta, homogeneous; cell-free CFP-Ran/YFP-importin-beta FRET ratio; inhibition, % (test concentration not listed); actives 1.1% (n = 300,000); AID 2216;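 active means more than half of the replicate wells show a fall in the fluorescence ratio signal beyond about 16%, limit read from the data, passing the limit was not always enough; inconclusive means exactly half of the replicate wells pass the set limit; inactive means fewer than half of replicates pass the limit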;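 further: 0% = DMSO wells and 100% = Ran loaded with GDP instead of GTP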
Runt-SMMHC FRET: inhibitors of human RUNX1 Runt domain binding to CBFb-SMMHC; inhibition, % at 20 µM; actives 0.74% (n = 220,000); Cerulean-Runt/Venus-CBFb-SMMHC FRET ratio 530/480, 1 h;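 active means mean inhibition across duplicate retests at 20 µM reaching about 50%, limit read from the data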;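 further: 0% = DMSO wells and 100% = wells with excess untagged CBFb-SMMHC; inhibitors lower the FRET ratio by blocking Runt binding to CBFb-SMMHC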
* hit, by the source's call; i = inactive; ? = inconclusive; nt = not tested or not shown. Sampled rows, rich in hits. Any-hit rate of the full collection: about 2.1%.

SMILES	Runt-CBFb FRET	Calpain2 inh	FAS TE block	RanGTP-Imp inh	Runt-SMMHC FRET
NNc1nc2c(-c3ccc(F)cc3)nnn2c2ccccc12	13	-110	-4	21*	-5
COC(=O)Cn1c2ccc(C)cc2c2nc3ccccc3nc21	nt	nt	4	20*	nt
CCOc1ccc2nc(NCCCNS(=O)(=O)c3ccc(F)cc3)c(C#N)cc2c1	nt	-86	0	132*	nt
CCCCn1nnnc1SCC(=O)NC1CCCCC1	nt	nt	-9	-1	nt
COc1ccc(C(=O)O)cc1S(=O)(=O)NC(C)(C)C	0	-6	-9	3	0
CN(C)S(=O)(=O)c1cccc(NC(=O)CCCC2CCCCC2)c1	nt	nt	23	3	nt
C[C@H]1CN([C@@H](C)CO)C(=O)c2cccc(NC(=O)Nc3ccc(C(F)(F)F)cc3)c2O[C@@H]1CN(C)C(=O)Nc1ccc(F)cc1	nt	nt	45	nt	nt
C[C@@H]1CN([C@@H](C)CO)C(=O)c2cccc(NC(=O)Nc3ccc4c(c3)OCO4)c2O[C@H]1CN(C)S(=O)(=O)c1cn(C)cn1	nt	nt	-10	nt	nt
COc1ccc(OC)c(NC(=O)COc2ccc3c(c2)CCC3)c1	nt	nt	39	nt	nt
O=[N+]([O-])c1cccc(C=NN=C2c3ccccc3-c3ccccc32)c1	nt	nt	28	nt	nt
CC(C)(C)C(=O)CSc1nc2c(c(-c3cccs3)c1C#N)CCC2	1	2	36	62*	28
COc1ccc(NC(=O)c2sc3nc(C)cc(C)c3c2N)c(OC)c1	nt	nt	-2	1	nt
CN(c1ccccc1C(=O)N1CCN(Cc2ccc3c(c2)OCO3)CC1)S(C)(=O)=O	nt	-19	-3	1	1
COC(=O)C1=C(C)NC2=C(C(=O)CC(C)(C)C2)C1c1ccccn1 (centres undefined)	70*	-324	-12	8	123*
CN(C)c1cccc(C(=O)OCC(=O)Nc2ccccc2Cl)c1	1	56*	22	3	-5
CCOC(=O)C1(C)CCCCCN1C(=O)c1snnc1C (centres undefined)	nt	nt	-3	nt	nt
CC(NC(=O)c1ccc(N(C)C)c([N+](=O)[O-])c1)c1ccc(-n2ccnc2)cc1 (centres undefined)	nt	nt	46	2	nt
Cn1nc(C(=O)Nc2nc3ccccc3[nH]2)ccc1=O	2	27	-8	-3	1
CCn1c(SCC(=O)NCC2CCCO2)nnc1-c1ccc(Cl)cc1 (centres undefined)	-1	13	-8	26*	-2
COCCCNC(=O)C[C@H]1C[C@H](C(=O)N(C(C)C)C(C)C)[C@@]2(C)c3[nH]c4ccc(Cl)cc4c3CCN2C1=O	nt	nt	3	nt	nt
CCC(C)NC(=O)c1cn(CC)c2ccc(S(=O)(=O)N3CCCCCC3)cc2c1=O (centres undefined)	nt	nt	11	23	nt
Cn1c(Cc2ccccc2)nnc1SCC(=O)Nc1ccc(N2CCOCC2)cc1	nt	nt	-4	?	nt
Fc1ccc(CNc2nc(-c3ccco3)cc(C(F)(F)F)n2)cc1	6	-21	23	58*	-17
CCNc1nc2nc3ccc(C)cn3c(=O)c2cc1C(=O)NCC1CCCO1 (centres undefined)	19	i	-9	185*	91*
O=[N+]([O-])c1cc(C(F)(F)F)ccc1NCCc1c[nH]c2ccccc12	-3	50*	38	2	-5
SMILES	Runt-CBFb FRET	Calpain2 inh	FAS TE block	RanGTP-Imp inh	Runt-SMMHC FRET
CN(C)c1nc2c(c(=O)n(C)c(=O)n2C)n1Cc1ccccc1	-1	-10	-3	-3	2
Cc1c(C(=O)O)cccc1-n1c(C)cc(C=O)c1C	14	31	-5	7	92*
O=[N+]([O-])c1cc(C(F)(F)F)ccc1NCCc1c[nH]c2ccc(O)cc12	-2	52*	28	-2	0
COc1ccc(S(=O)(=O)N2CCN(C(=O)c3cccc(S(=O)(=O)N4CCCC4)c3)CC2)cc1	nt	nt	-2	nt	nt
N#Cc1cc2ccccc2n2nnnc12	nt	nt	27	0	nt
CN(C)S(=O)(=O)c1ccc2c(c1)nc(CCC(=O)NCc1ccc(Cl)cc1)n2C	-1	51*	-5	5	3
COc1cc(CNc2ccc(O)cc2)cc(Br)c1OCc1ccccc1	3	64*	18	-7	11
O=C(Nc1cccc(S(=O)(=O)N2CCCCCC2)c1)C1CCN(C(=O)c2ccc(Cl)cc2)CC1	nt	nt	15	3	nt
CC1CCN(C(=O)Cn2c3ccc(F)cc3c3nc4n(c(=O)c32)CCCS4)CC1	nt	nt	6	0	nt
O=C(COC(=O)c1n[nH]c(=O)c2ccccc12)Nc1cccc(S(=O)(=O)N2CCOCC2)c1	nt	nt	-6	nt	nt
O=C(Nc1cccc2ccccc12)/C(Cl)=C/c1ccccc1	0	58*	13	4	-2
COc1ccccc1N(C)S(=O)(=O)c1ccc(C(=O)OCC(=O)N2CCC2)cc1	0	3	3	2	-2
COc1ccccc1NS(=O)(=O)c1cc(NC(=O)c2cccs2)ccc1N1CCOCC1	16	-20	23	1	1
CCc1c(C)c2cc(Cl)c(O)c(CN(C)C)c2oc1=O	92*	i	-8	39*	92*
CSc1ccc(C(=S)N2CCCC2)cc1	nt	nt	-2	4	nt
O=C(c1noc2c1CSc1ccccc1-2)N1CCN(c2ccc(Cl)cc2)CC1	nt	nt	25	4	nt
CCN1CCc2c(sc(NC(=S)NC(=O)c3ccco3)c2C(N)=O)C1	12	-6	-6	163*	58*
CC(C)CCNC(=O)COc1ccc(N(C)S(=O)(=O)c2ccc(F)cc2)cc1	-2	11	7	-2	1
CC(C)OC(=O)CC(=O)CSc1nc2c(cc1C#N)CCCCC2	35	i	7	26*	71*
O=C1CN(O)C=C2N=c3ccccc3=C2N1c1ccc([N+](=O)[O-])cc1	0	58*	2	0	0
Cc1cc(=O)oc2c(CN(C)Cc3ccccc3)c(O)ccc12	36	-357	0	6	82*
O=[N+]([O-])c1cccc(-c2cn3nc(-c4ccccc4)c(-c4ccccc4)nc3n2)c1	0	-63	41	70*	90
CCC(=O)Nc1sc2c(c1C(N)=O)CCN(Cc1ccccc1)C2	nt	nt	-12	134*	nt
CC(=O)Nc1sc(C)c(C)c1C(=O)OCCOc1ccccc1	nt	nt	35	?	nt
CC(OC(=O)c1cccnc1Cl)C(=O)Nc1ccc2c(c1)OCO2 (centres undefined)	nt	nt	3	nt	nt
